According to paper PMC3838201 (Circulation, 2013):
Where two headings read alike, the source gives them in different places.

What was measured:
[1] = tested on: human microvascular endothelial cells; test: Intracellular ADMA in human endothelial cells; type: cell-based; conditions: 20 μM, 24 hours
Method in brief: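 HMEC-1 microvascular endothelial cells in serum-free DMEM got test compound (20 μM final), a known DDAH1 inhibitor as control, or DMSO vehicle for 3 h. Medium was then switched to DMEM with 10% FBS, 4mM HEPES and penicillin/streptomycin (pH 7.6), 37°C/5% CO2, until 24 h. Cells were washed and lysed; protein measured by Coomassie; intracellular ADMA by ELISA. Duplicate experiments; unpaired t-test versus vehicle.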

[2] = biological target: recombinant human DDAH1 (rhDDAH1) (Homo sapiens, UniProt O94760); test: Colorimetric microplate DDAH activity assay; type: biochemical
Sequence of recombinant human DDAH1 (rhDDAH1) (O94760 whole entry): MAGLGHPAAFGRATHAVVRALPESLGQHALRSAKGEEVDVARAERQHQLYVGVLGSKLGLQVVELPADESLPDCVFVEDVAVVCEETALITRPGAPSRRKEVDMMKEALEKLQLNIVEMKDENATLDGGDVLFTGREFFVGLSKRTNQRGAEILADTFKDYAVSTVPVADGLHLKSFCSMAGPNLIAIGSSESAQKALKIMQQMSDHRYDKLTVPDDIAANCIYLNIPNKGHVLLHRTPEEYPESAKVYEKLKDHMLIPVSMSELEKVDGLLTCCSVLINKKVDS

rhDDAH1 [3] = biological target: T1, rhDDAH1 (Homo sapiens, UniProt O94760); test: Reversibility study by inhibitor dilution; type: biochemical; conditions: DDAH 30 μM pre-incubated with inhibitor, serially diluted
T1 sequence (O94760 whole entry): as above
Method in brief: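 DDAH (30 μM, 100-fold above the enzymatic assay concentration) was pre-incubated with test compound at three concentrations, then diluted. Recovery of enzymatic activity was read by fluorometric DDAH assay, with a known DDAH1 inhibitor as control.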

[4] = tested on: human saphenous vein segments; test: NOx release from human saphenous vein segments; conditions: 24 hours; in the presence or absence of A23187 (0.5 μM); omeprazole 3–100 μM, L-257 100 μM
Method in brief: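 Saphenous vein segments harvested during CABG surgery were rinsed in lactated Ringer's solution, cut into 0.5 cm pieces and held in endothelial cell medium. They were kept basal or stimulated with A23187 (0.5 μM) for 24 hours with test compound, a reference DDAH1 inhibitor or vehicle. Griess reaction measured total nitrite (NOx) in the conditioned medium. Duplicate experiments, mean ± SEM, one-way ANOVA with Bonferroni post-test versus vehicle.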

[5] = Serum ADMA levels in mice in vivo; parameters: species or system mouse; conditions: C57BL/6J mice; 30 mg/kg/day subcutaneous; 5-week study period
[6] = single oral dose of 30 mg, cited from earlier work
DDAH = DDAH (Homo sapiens, UniProt O94760); test: High throughput screen for DDAH inhibitors; type: biochemical; conditions: primary hits of the screen of about 130,000 small molecules
Sequence of DDAH (O94760 whole entry): as above
Method in brief: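 Purified recombinant human DDAH1 was used in a DDAH activity assay to screen a library of about 130,000 small molecules. Activity was monitored by colorimetric and fluorometric assays. Hits were compounds inhibiting DDAH by more than 30%. Primary hits were then validated with orthogonal colorimetric and fluorimetric activity assays.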

HMVECs [7] = test: Western blot of DDAH1 and DDAH2 expression in HMVECs; type: cell-based, human; conditions: 3–100 μM for 24 hours
rhDDAH1 [8] = biological target: T1, rhDDAH1; test: Surface plasmon resonance enzyme-drug binding study; conditions: 12.5–100 μM; rhDDAH1 amine coupled to CM5 chip; pH 6.5
Method in brief: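 rhDDAH1 was purified with HEPES elution (10mM HEPES in PBS) to avoid competing amines, then amine-coupled to a CM5 chip. Test compound from a DMSO stock, or DMSO vehicle, was diluted in 100mM Na2HPO4, pH 6.5. It was passed over the chip at 4 concentrations (serial dilution, 12.5–100 μM). Binding was followed in real time as sensorgram peaks, in duplicate experiments.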

HMVECs [9] = test: Western blot of eNOS and phospho-eNOS in HMVECs; type: cell-based, human; conditions: HMVEC lysate, normalized to β-actin
Method in brief: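 Endothelial cell lysates (20 μg) from cells exposed to test compound or vehicle were analysed by Western blot for total eNOS and phospho-eNOS. VEGF (50 ng/mL) served as positive control for eNOS phosphorylation. Bands were normalized to β-actin.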

mouse thoracic aorta = test: Vascular reactivity of isolated mouse thoracic aorta ex vivo; conditions: aorta exposed for 24 hours
[10] = tested on: primary human microvascular endothelial cells (HMVECs); test: Intracellular NOx in endothelial cells; type: cell-based; conditions: 24 hours; lysates, normalized to total protein
Method in brief: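 Primary HMVECs were exposed to vehicle or various concentrations of test compound for 24 h, with a selective DDAH1 inhibitor as control. Total nitrite (NOx) in cell lysates was measured by Griess reaction and normalized to total protein. Values come from duplicate experiments.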

[11] = IC50, 8 point concentration range 0.78–100 μM, Mean ± SEM, triplicate

## COc1ccc2nc([S@@+]([O-])Cc3ncc(C)c(OC)c3C)[nH]c2c1 [Esomeprazole, esomeprazole]
[1]
  increase of intracellular ADMA compared to vehicle control: ~ 30%
[2]; [11]
  IC50: 52 ± 5 µM

## COCCNC(N)=NCCC[C@H](N)C(=O)O [L-257]
rhDDAH1 [3]
  reversibility of inhibition of DDAH enzymatic activity upon dilution: complete reversibility upon dilution
[1]; control DDAH inhibitor
  effect on intracellular ADMA: increased ADMA
[4]
  NOx released from isolated human saphenous veins: significantly inhibited

## Cc1c(OCC(F)(F)F)ccnc1C[S+]([O-])c1nc2ccccc2[nH]1 (stereo not shown) [Lansoprazole, lansoprazole]
[5]
  increase of serum ADMA compared to vehicle control: about 20%
[1]
  increase of intracellular ADMA compared to vehicle control: ~ 30%
[6]; read-out: maximum plasma concentration (Cmax)
  Cmax: 2 to 6 µM
[6]
  time to maximum plasma concentration: ≤ 3 h
DDAH
  inhibition of DDAH in high throughput screen: more than 30%

## COc1ccc2[nH]c([S+]([O-])Cc3ncc(C)c(OC)c3C)nc2c1 (stereo not shown) [Omeprazole, omeprazole]
HMVECs [7]
  protein expression of DDAH1 and DDAH2: neither regulated the expression of DDAH1 nor that of DDAH2
rhDDAH1 [3]
  reversibility of inhibition of DDAH enzymatic activity upon dilution: rapid and almost complete reversibility
[4]
  NOx released from isolated human saphenous veins: significantly inhibited
rhDDAH1 [8]
  binding to DDAH (SPR sensorgram): direct interaction between the PPI and DDAH
[2]; [11]
  IC50: 58 ± 5 µM
[2]; IC50, IC50 value used to set the concentrations of the reversibility study
  IC50: ~60 µM
HMVECs [9]
  expression of total eNOS and active eNOS (phospho-eNOS): downregulated
Mouse thoracic aorta
  contraction to phenylephrine (PE): enhanced the contraction to phenylephrine
  endothelium independent vasorelaxation to sodium nitroprusside: did not effect
  relaxation to acetylcholine (ACh): blunted the relaxation to acetylcholine
DDAH
  inhibition of DDAH in high throughput screen: more than 30%
[10]
  levels of nitrogen oxides (NOx) in cultured endothelial cells: dose-dependently reduced

## COc1ccnc(C[S+]([O-])c2nc3ccc(OC(F)F)cc3[nH]2)c1OC (stereo not shown) [Pantoprazole, pantoprazole]
DDAH
  inhibition of DDAH in high throughput screen: more than 30%

## COc1ccc2[nH]c([S+]([O-])Cc3ncc(C)c(OC)c3C)nc2n1 (stereo not shown) [Tenatoprazole, tenatoprazole]
[2]
  IC50: 61 ± 1.5 µM
DDAH
  inhibition of DDAH in high throughput screen: more than 30%
